Publication PMC5901702 (Journal of biomolecular screening, 2012)

Key:
rat IDE [1] = biological target: T1, rat IDE (Rattus norvegicus, UniProt P35559); experiment: Native PAGE mobility shift of rat IDE; format: binding; settings: ATP 3 mM
T1 sequence (P35559 1-1019): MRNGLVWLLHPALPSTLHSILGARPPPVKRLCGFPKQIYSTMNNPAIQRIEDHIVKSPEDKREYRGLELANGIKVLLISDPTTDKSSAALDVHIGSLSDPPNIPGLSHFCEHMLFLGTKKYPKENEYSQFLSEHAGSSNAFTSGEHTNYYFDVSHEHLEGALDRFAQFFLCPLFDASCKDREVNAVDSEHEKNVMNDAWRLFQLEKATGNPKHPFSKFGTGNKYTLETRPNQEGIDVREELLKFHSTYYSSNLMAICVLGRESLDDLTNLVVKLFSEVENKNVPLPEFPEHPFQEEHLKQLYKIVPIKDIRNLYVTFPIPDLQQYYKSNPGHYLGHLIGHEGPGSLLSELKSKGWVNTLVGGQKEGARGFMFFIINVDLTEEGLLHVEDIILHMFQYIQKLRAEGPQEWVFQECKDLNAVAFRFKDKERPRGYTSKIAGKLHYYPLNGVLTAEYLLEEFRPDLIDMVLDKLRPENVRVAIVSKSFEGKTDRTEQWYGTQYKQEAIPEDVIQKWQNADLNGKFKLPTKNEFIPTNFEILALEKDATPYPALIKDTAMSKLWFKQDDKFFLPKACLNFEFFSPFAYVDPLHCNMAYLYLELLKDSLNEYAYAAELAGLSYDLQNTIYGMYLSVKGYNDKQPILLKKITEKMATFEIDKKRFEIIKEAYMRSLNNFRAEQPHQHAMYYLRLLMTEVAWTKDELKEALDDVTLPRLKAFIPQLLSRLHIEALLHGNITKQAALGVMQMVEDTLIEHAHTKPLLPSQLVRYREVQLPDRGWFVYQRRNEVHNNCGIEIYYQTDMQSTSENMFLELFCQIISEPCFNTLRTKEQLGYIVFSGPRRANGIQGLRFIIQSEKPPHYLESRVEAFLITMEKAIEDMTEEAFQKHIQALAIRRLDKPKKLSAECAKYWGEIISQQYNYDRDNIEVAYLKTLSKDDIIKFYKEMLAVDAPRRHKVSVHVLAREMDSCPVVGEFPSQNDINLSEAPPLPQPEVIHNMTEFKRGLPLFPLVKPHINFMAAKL
Summary of the method: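 Rat IDE was preincubated 60 min at 37 °C with compound (100 µM) or ATP (3 mM). It was mixed 1:1 with 2× native sample buffer (0.6 M Tris-HCl pH 6.8, 20% glycerol, bromophenol blue), run on 10% native PAGE at 4 °C and silver-stained.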

rat IDE [2] = biological target: T1, rat IDE; experiment: ATP effect on rat IDE activity and activators; format: biochemical
Summary of the method: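 Rat IDE (87.7 nM) with 50 µM a-factor–based internally quenched fluorogenic substrate in 50 mM Tris pH 7.5 containing BSA and 1 mM ATP. Compounds were used at optimal levels taken from Tris/BSA dose-response curves. ATP titration (0–10 mM) was also run in 0.1 M KPi pH 7.6 or Tris/BSA. Activity is % of water- or DMSO-treated control, n = 4.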

rat IDE [3] = biological target: T1, rat IDE; experiment: Dose-response of rat IDE activation; format: biochemical; settings: rat IDE activation, a-factor–based substrate
Summary of the method: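 Rat IDE (10 µg/mL) in 0.1 M KPi pH 7.6 was preincubated 10 min at 37 °C with activator (up to 1 mM), then mixed 1:1 with a-factor–based fluorogenic substrate (50 µM final). Fluorescence (320 ex) was read over 60 min and rate taken from the 15–30 min window. Baseline was subtracted and rates normalized to trypsin/pronase E full digestion. AC50 came from best-fit curves, or [Max]50 where the curve was not sigmoidal.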

SMILES: Nc1ncnc2c1ncn2[C@@H]1O[C@H](COP(=O)(O)OP(=O)(O)OP(=O)(O)O)[C@@H](O)[C@H]1O [ATP, adenosine triphosphate, reference compound]
- native PAGE mobility shift of IDE (rat IDE [1]): did not observe a mobility shift
- ATP-dependent activation of IDE (rat IDE [2]; KPi buffer, assay conditions used for HTS): not observed
- maximum activating concentration (rat IDE [2]; Tris/BSA buffering system): approximately 1 mM

SMILES: Cc1ccc(C(=O)Nc2ccc(S(=O)(=O)O)c3cc(S(=O)(=O)O)cc(S(=O)(=O)O)c23)cc1NC(=O)c1cccc(NC(=O)Nc2cccc(C(=O)Nc3cc(C(=O)Nc4ccc(S(=O)(=O)O)c5cc(S(=O)(=O)O)cc(S(=O)(=O)O)c45)ccc3C)c2)c1 [suramin, reference compound]
- dose-response profile (rat IDE [3]): hormetic response
